The test system of assay [1] is Rattus norvegicus. The assay can be described thus: The compound was evaluated for its behavioral activity i.e., locomotor arousal in rat for a dose of 1 mg/kg in time interval of 3 hours. Format: functional. In short, it runs like this:
(§1)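 Adult male Sprague-Dawley rats (150-200 g), 3-7 per group, given agent ip in saline containing DMSO; vehicle controls received saline/DMSO. Locomotion counted in an electronic activity monitor, reported as mean ± SEM counts/hour for 0-1, 1-2 and 2-3 h. Comparison by ANOVA, then post-hoc t tests against vehicle.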

Assay [2] concerns Rattus norvegicus. Nature of the assay: The compound was evaluated for its behavioral activity i.e., locomotor arousal in rat for a dose of 1 mg/kg in time interval of 2 hours. Format: functional. In short, it runs like this: as §1
Assay [3] addresses Sodium-dependent dopamine transporter (Rattus norvegicus, UniProt P23977). The assay can be described thus: Binding affinity for dopamine transporters in rat brain tissue. The assay is classed as tissue-based. In short, it runs like this: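 Crude membrane fraction from rat corpus striatum homogenate. Nonspecific binding defined with 30 μM methylphenidate. Each agent tested at six concentrations in duplicate. Concentration-inhibition curves computer-fit for IC50 ± SEM, converted to Ki = IC50/(1 + [L/Kd]).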

For assay [4], the system named is Rattus norvegicus. Nature of the assay: The compound was evaluated for its behavioral activity i.e., locomotor arousal in rat for a dose of 1 mg/kg in time interval of 1 hour. The assay is classed as functional. The gist of the method: as §1
The test system of assay [5] is Rattus norvegicus. Nature of the assay: The compound was evaluated for its behavioral activity i.e., locomotor arousal in rat for a dose of 0.3 mg/kg in time interval of 1 hour. Format: functional. The gist of the method: as §1
Assay [6] has as its system Rattus norvegicus. Nature of the assay: The compound was evaluated for its behavioral activity i.e., locomotor arousal in rat for a dose of 3 mg/kg in time interval of 2 hours. Format: functional. In short, it runs like this:
as §1

The test system of assay [7] is Rattus norvegicus. The assay can be described thus: The compound was evaluated for its behavioral activity i.e., locomotor arousal in rat for a dose of 0.3 mg/kg in time interval of 3 hours. Format: functional. In short, it runs like this:
as §1

Assay [8] concerns Rattus norvegicus. The assay can be described thus: The compound was evaluated for its behavioral activity i.e., locomotor arousal in rat for a dose of 0.3 mg/kg in time interval of 2 hours. The assay is classed as functional. The gist of the method:
as §1

For assay [9], the system named is Rattus norvegicus. The assay can be described thus: The compound was evaluated for its behavioral activity i.e., locomotor arousal in rat for a dose of 3 mg/kg in time interval of 3 hours. The assay is classed as functional. In short, it runs like this:
as §1

For assay [10], the system named is Rattus norvegicus. The assay can be described thus: The compound was evaluated for its behavioral activity i.e., locomotor arousal in rat for a dose of 3 mg/kg in time interval of 1 hour. Format: functional. In short, it runs like this:
as §1

Assay [11] relates to Rattus norvegicus. The assay can be described thus: The compound was evaluated for its behavioral activity i.e., locomotor arousal in rat for a dose of 1 mg/kg in time interval of 3 hours, expressed as mean =/- SEM activity. The assay is classed as functional. The gist of the method:
as §1

From ChEMBL document CHEMBL1127520, “N-omega-fluoroalkyl analogs of (1R)-2 beta-carbomethoxy-3 beta-(4-iodophenyl)-tropane (beta-CIT): radiotracers for positron emission tomography and single photon emission computed tomography imaging of dopamine transporters” (J Med Chem, 1994) come the findings set out here.

Sodium-dependent dopamine transporter, sequence (P23977 whole entry): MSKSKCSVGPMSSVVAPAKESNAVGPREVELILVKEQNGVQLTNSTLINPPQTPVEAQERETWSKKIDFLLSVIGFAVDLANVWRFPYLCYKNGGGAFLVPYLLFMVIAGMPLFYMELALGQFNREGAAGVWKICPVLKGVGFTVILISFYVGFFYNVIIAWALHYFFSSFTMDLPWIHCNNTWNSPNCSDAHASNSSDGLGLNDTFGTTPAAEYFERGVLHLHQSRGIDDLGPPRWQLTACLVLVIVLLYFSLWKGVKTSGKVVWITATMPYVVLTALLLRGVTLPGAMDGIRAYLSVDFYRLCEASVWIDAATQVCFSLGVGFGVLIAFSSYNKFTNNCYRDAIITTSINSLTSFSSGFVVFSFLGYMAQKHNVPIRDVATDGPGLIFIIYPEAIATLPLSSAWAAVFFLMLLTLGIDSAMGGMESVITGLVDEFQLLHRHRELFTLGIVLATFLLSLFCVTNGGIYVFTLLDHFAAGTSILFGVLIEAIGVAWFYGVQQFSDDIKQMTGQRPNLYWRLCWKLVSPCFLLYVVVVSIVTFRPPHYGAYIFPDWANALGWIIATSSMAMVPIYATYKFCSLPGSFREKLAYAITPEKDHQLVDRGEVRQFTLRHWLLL

One may read the Ki as the equilibrium dissociation constant of an inhibitor or competing ligand from its target. Read a low Ki as higher affinity. For `COC(=O)[C@H]1C(c2ccc(I)cc2)C[C@H]2CCC1N2C` (stereo partly drawn), the values for the Count/h in the assay with Rattus norvegicus [1], with Rattus norvegicus [2] and with Rattus norvegicus [4] were less than 9710, less than 9990 and less than 6820, respectively. The affinity in assay [3], expressed as Ki, was 1.4 nM.

As for `CC(C)OC(=O)[C@@H]1C2CC[C@H](C[C@@H]1c1ccc(I)cc1)N2CCF`, the Ki in assay [3] is 4.4 nM.

On to `CC(C)OC(=O)[C@@H]1C2CC[C@H](C[C@@H]1c1ccc(I)cc1)N2CCCF`, for which the Ki in assay [3] was 1.2 nM.

Regarding `COC(=O)[C@H]1C(c2ccc(I)cc2)C[C@H]2CCC1N2CCCF` (stereo partly drawn), the Count/h with Rattus norvegicus [5] was 759; in the assay with Rattus norvegicus [6] it was less than 2109; in the assay on Rattus norvegicus [1], less than 325; with Rattus norvegicus [2], less than 1071; in the assay with Rattus norvegicus [7], 210; with Rattus norvegicus [8], 403. The Count/h in the assay with Rattus norvegicus [9] is less than 1410; with Rattus norvegicus [4] it was less than 1943; in the assay on Rattus norvegicus [10], less than 3791. Further, the Ki in [3] is 3.5 nM.

As to `COC(=O)[C@H]1C(c2ccc(I)cc2)C[C@H]2CCC1N2CCF` (stereo partly drawn), the Count/h in the assay with Rattus norvegicus [5] is less than 2030; in the assay with Rattus norvegicus [6], less than 7796; in the assay on Rattus norvegicus [2], less than 4200; with Rattus norvegicus [7] it was less than 3459; in the assay on Rattus norvegicus [8], less than 2945; with Rattus norvegicus [9], less than 7562. Besides, the Count/h in the assay on Rattus norvegicus [4] is on record as less than 4180; with Rattus norvegicus [11], less than 4400; with Rattus norvegicus [10], less than 6898. The compound further returned a Ki in assay [3] of 4 nM.

As for `COC(=O)[C@@H]1C2CC[C@@H](C[C@@H]1OC(=O)c1ccccc1)N2C` (single isomer, unassigned) [COCAINE], the Count/h in the assay with Rattus norvegicus [6] is listed as less than 712; in the assay on Rattus norvegicus [2], less than 1960; with Rattus norvegicus [4] it was less than 14940; with Rattus norvegicus [10] it was less than 15710.

For “(2S,5R)-8-(2-Fluoro-ethyl)-3-(4-trimethylstannanyl-phenyl)-8-aza-bicyclo[3.2.1]octane-2-carboxylic acid methyl ester”, the Ki in assay [3] is greater than 10000 nM.

Compound “(2S,5R)-8-(3-Fluoro-propyl)-3-(4-trimethylstannanyl-phenyl)-8-aza-bicyclo[3.2.1]octane-2-carboxylic acid isopropyl ester” displayed an inhibition constant Ki in assay [3] greater than 10000 nM.

“(2S,5R)-8-(3-Fluoro-propyl)-3-(4-trimethylstannanyl-phenyl)-8-aza-bicyclo[3.2.1]octane-2-carboxylic acid methyl ester” returned a Ki in [3] greater than 10000 nM.
